Assay results as given in PubChem BioAssay.
Active and inactive are the calls of the source.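 The calls were made as follows, unless noted: active = current rise at least 3 SD above the untreated control mean in each of two repeat wells; inactive = the rest.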

Experiments:
[1] = thallium flux activation in parental CHO cells, counter-screen for KCNQ1 potentiator project (AID 493006;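 active = duplicate-averaged activation above buffer control mean plus 5 SD of those controls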); conditions: parental CHO-K1 cells, FluxOR thallium flux, at 10 µM; active compounds read high
Outline: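 Test system: parental CHO-K1 cells, FluxOR dye-loaded / Probe or stimulus: potassium plus thallium depolarizing stimulus, 5x stock 12.5 mM K2SO4, Tl2SO4 / Timing: overnight 37 °C plating, 90 min dye, 20 min dark compound / Measured by: kinetic thallium-flux fluorescence / Read-out: max-minus-min fluorescence over baseline, percent of buffer-to-R-L3 span / Benchmarks: buffer and R-L3 controls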

[2] = molecular target: Potassium voltage-gated channel subfamily KQT member 1 (Homo sapiens) (UniProt P51787); experiment: KCNQ1 potassium channel potentiators, confirmation, FluxOR thallium flux, CHO cells, duplicates (AID 493007;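 active = potentiation averaged over duplicate wells exceeding buffer-only control mean by more than 3 SD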;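 as to outcome: cells depolarized by a potassium plus thallium sulfate stimulus after compound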;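 as to potentiation: 0% = buffer-only wells and 100% = R-L3 activator control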); conditions: KCNQ1 cell line, FluxOR thallium flux fluorescence, at 10 µM; active compounds read high, % of reference activator effect, buffer zero
Outline: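 Assay system: CHO cells carrying KCNQ1 | Controls: Buffer and R-L3 controls | Schedule: FluxOR dye loading 90 min, compound exposure 20 min, room temperature | Read-out: Baseline-normalized fluorescence change, percent of buffer-to-R-L3 range | Replicates: Each compound tested in duplicate | Technique: Kinetic thallium influx fluorescence with FluxOR dye, 10 s baseline, 110 s post-stimulus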

[3] = molecular target: Potassium voltage-gated channel subfamily KQT member 2 (Rattus norvegicus) (UniProt O88943); experiment: rat KCNQ2 channel potentiation, selectivity assay for KCNQ1 potentiator project, KCNQ2-CHO-K1 cells (AID 493009;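 active = mean duplicate potentiation above the buffer control mean plus 5 SD of buffer wells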;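 also: assay conditions were tuned for KCNQ1 rather than KCNQ2 modulators; signal is max minus min fluorescence divided by baseline after thallium stimulus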); conditions: FluxOR thallium flux fluorescence, at 10 µM; active compounds read high, scaled: buffer 0, activator control 100
[4] = molecular target: Potassium voltage-gated channel subfamily KQT member 1 (Homo sapiens) (UniProt P51787); experiment: KCNQ1 channel current potentiators, confirmation, orthogonal assay for KCNQ1 potentiator project, IonWorks patch clamp, KCNQ1-CHO cells (AID 493184); conditions: automated patch clamp current, at 10 µM; active compounds read high;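 as to current potentiation: percent change of the same well's current before compound addition so 0% = no change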
Outline: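 Material: KCNQ1-expressing CHO cells; doses: 10 µM final, single point; probe or stimulus: voltage step from -90 mV holding to +40 mV, 2,000 ms; signal: automated voltage clamp, amphotericin B perforated patch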

Potassium voltage-gated channel subfamily KQT member 1 (Homo sapiens), sequence (P51787 whole entry, looked up): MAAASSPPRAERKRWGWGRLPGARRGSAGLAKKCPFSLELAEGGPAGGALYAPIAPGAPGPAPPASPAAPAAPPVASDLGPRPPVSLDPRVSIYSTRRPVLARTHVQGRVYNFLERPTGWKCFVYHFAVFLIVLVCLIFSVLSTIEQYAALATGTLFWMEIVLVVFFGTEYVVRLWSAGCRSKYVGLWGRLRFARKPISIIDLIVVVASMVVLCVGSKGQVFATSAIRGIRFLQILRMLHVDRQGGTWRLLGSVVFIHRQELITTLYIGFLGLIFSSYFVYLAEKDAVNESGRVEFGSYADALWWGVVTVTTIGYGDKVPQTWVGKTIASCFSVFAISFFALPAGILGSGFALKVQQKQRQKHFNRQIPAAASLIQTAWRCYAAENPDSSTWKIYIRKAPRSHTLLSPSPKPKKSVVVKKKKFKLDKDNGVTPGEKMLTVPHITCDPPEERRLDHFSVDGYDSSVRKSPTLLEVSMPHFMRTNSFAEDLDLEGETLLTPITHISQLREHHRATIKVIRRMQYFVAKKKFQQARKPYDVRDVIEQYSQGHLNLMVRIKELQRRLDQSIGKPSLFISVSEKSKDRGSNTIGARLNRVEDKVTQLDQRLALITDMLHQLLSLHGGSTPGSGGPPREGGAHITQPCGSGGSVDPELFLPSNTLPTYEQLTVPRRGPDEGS
Potassium voltage-gated channel subfamily KQT member 2 (Rattus norvegicus), sequence (O88943 whole entry, looked up): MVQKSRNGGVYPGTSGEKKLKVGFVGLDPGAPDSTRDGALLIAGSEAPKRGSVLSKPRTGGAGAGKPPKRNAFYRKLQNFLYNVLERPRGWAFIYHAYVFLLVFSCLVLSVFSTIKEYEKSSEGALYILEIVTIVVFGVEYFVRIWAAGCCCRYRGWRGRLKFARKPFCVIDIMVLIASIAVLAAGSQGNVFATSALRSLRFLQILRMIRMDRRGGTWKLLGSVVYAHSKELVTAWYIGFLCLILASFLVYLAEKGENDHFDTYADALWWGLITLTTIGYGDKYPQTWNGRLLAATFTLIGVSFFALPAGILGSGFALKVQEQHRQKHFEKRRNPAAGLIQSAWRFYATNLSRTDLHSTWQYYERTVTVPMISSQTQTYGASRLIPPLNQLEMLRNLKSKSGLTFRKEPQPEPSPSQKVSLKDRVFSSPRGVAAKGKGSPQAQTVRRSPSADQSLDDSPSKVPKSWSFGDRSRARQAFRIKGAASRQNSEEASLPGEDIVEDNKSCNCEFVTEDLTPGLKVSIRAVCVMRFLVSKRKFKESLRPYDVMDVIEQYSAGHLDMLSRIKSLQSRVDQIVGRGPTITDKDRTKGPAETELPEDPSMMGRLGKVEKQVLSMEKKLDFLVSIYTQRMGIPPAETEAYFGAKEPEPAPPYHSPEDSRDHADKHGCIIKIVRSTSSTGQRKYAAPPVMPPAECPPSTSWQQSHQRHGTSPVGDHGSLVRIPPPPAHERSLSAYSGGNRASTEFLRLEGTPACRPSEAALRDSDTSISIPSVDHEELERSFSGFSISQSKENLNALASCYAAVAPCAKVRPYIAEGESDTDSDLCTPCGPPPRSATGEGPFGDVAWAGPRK

Structure (SMILES)	outcome [1]	potentiation [2]	outcome [3]	outcome [4]	activation [1]	outcome [2]	potentiation [3]	current potentiation [4]
CC(/C=N/n1c(-c2ccc(Cl)cc2)n[nH]c1=S)=C\c1ccco1	inactive	28% (active)	inactive	inactive	–	–	–	–
C=C(C)CNC(=S)Nc1nc2c(cc1C(=O)OCC)CCCC2	–	–	inactive	inactive	143% (active)	inactive	–	–
COc1ccc(NC(=O)C(=O)NNC(=O)c2ccc(Cl)cc2Cl)cc1	–	200% (active)	–	inactive	412% (active)	–	492% (active)	–
COc1ccc(C2NC(c3ccc(OC)c(OC)c3OC)C(C)C(=O)C2C)c(OC)c1OC (stereo not drawn)	inactive	–	inactive	inactive	–	inactive	–	–
Cc1cccc(C(=O)Nc2ccccc2C(=O)NCc2cccnc2)c1	inactive	–	inactive	inactive	–	inactive	–	–
OC[C@H]1O[C@H](OC[C@H]2O[C@H](OC[C@H]3O[C@H](O[C@]4(CO)O[C@H](CO)[C@@H](O)[C@@H]4O)[C@H](O)[C@@H](O)[C@@H]3O)[C@H](O)[C@@H](O)[C@H]2O)[C@H](O)[C@@H](O)[C@H]1O	inactive	–	inactive	inactive	–	inactive	–	–
CC(=O)c1c(N)[nH]c(-c2ccccc2)nc1=S	inactive	–	inactive	inactive	–	inactive	–	–
CC/C(=N\NC(=S)Nc1cccc(C)c1)c1ccccc1	inactive	104% (active)	–	inactive	–	–	216% (active)	–
CCN(C(=O)COC(=O)C(Cc1ccccc1)N1C(=O)c2ccccc2C1=O)C1CCS(=O)(=O)C1 (stereo not drawn)	inactive	–	inactive	inactive	–	inactive	–	–
Cc1ccc2nc(SCC(=O)N3CCN(C(=O)c4ccco4)CC3)[nH]c2c1	inactive	–	inactive	inactive	–	inactive	–	–
COc1ccc(CN2CCCC(CNC(=O)c3ccc(F)cc3)C2)c(C)c1C (stereo not drawn)	inactive	–	inactive	inactive	–	inactive	–	–
N#C/C(=C\c1ccc(-c2ccccc2Cl)o1)C(=O)Nc1nc2ccccc2s1	inactive	–	inactive	inactive	–	inactive	–	–
Cc1cc(C)c(S(=O)(=O)Nc2cccc3nsnc23)c(C)c1	inactive	–	inactive	inactive	–	inactive	–	–
COc1ccc2nc(/N=C/c3c(C)[nH]n(-c4ccc(C)cc4C)c3=O)sc2c1	–	113% (active)	–	inactive	232% (active)	–	306% (active)	–
N#CC(c1ccc(Cl)cc1)c1ccc2c(C(F)(F)F)cc(C(F)(F)F)nc2n1 (stereo not drawn)	–	145% (active)	–	inactive	296% (active)	–	407% (active)	–
Cc1ccc(S(=O)(=O)N2CCN(C(=O)CCC(=O)OCC(=O)Nc3cccc(C#N)c3)CC2)cc1	inactive	–	inactive	inactive	–	inactive	–	–
CCOc1cc(CNc2ncnc3nc[nH]c23)ccc1OC	inactive	–	inactive	inactive	–	inactive	–	–
C/C(=N\NC(=O)C(=O)Nc1cccc(C(F)(F)F)c1)c1ccc(Cl)s1	inactive	–	inactive	inactive	–	inactive	–	–
Cc1ccc(NC(=S)N2CCC(N(C)CC3CCCO3)CC2)cc1 (stereo not drawn)	inactive	19.5% (active)	inactive	inactive	–	–	–	–

Structure (SMILES)	outcome [1]	potentiation [2]	outcome [3]	outcome [4]	activation [1]	outcome [2]	potentiation [3]	current potentiation [4]
COc1cc(OC)cc(C(=O)NC(=S)N(Cc2ccccc2)C(C)C)c1	–	150% (active)	–	inactive	294% (active)	–	380% (active)	–
Nc1c(C(=O)Nc2ccc(F)cc2)nnn1-c1cccc(C(F)(F)F)c1	inactive	–	inactive	inactive	–	inactive	–	–
N#CC1=C(Nc2ccccc2)SC=C(c2ccc(Br)cc2)N=C1N1CCOCC1	inactive	–	inactive	inactive	–	inactive	–	–
COC(=O)c1ccc(COC(=O)c2ccccc2OC)cc1	inactive	–	inactive	inactive	–	inactive	–	–
CCCn1cc(NC(=O)c2cc(-c3ccccc3)on2)cn1	inactive	25% (active)	inactive	inactive	–	–	–	–
COc1ccccc1-c1cc(C(=O)Nc2cccnc2)no1	–	112% (active)	–	inactive	314% (active)	–	398% (active)	–
COc1ccc(NC(=O)C(=O)NNC(=O)C(C)Oc2ccc(Cl)cc2Cl)cc1 (stereo not drawn)	–	177% (active)	–	inactive	481% (active)	–	492% (active)	–
CC(C)c1nc2sc3c(=S)nc[nH]c3c2c2c1CCC2	–	194% (active)	–	inactive	247% (active)	–	310% (active)	–
CC(=O)Nc1ccc(S(=O)(=O)N2CCC(C(=O)O)CC2)cc1	inactive	–	inactive	inactive	–	inactive	–	–
Cc1onc(-c2ccccc2Cl)c1C(=O)Nc1ccccc1O	inactive	–	inactive	inactive	–	inactive	–	–
CCCC(=O)n1nc(-c2ccccc2)nc1N	inactive	–	inactive	inactive	–	inactive	–	–
Oc1c(Br)cc(Br)cc1C=NCc1ccc(F)cc1	–	–	–	inactive	153% (active)	inactive	146% (active)	–
Cc1cc(NS(=O)(=O)c2ccc(NC(=O)C(C)Oc3ccccc3Cl)cc2)no1 (stereo not drawn)	inactive	–	inactive	inactive	–	inactive	–	–
CN(CC(=O)NCCc1ccc(F)cc1)Cc1cccc(Cl)c1	inactive	–	inactive	inactive	–	inactive	–	–
CCOC(=O)Cc1csc(NC(=S)NC(=O)c2ccc(F)cc2)n1	inactive	–	inactive	inactive	–	inactive	–	–
COc1ccc2nc(/N=C/c3c(C)[nH]n(-c4ccc(C)cc4)c3=O)sc2c1	–	273% (active)	–	inactive	340% (active)	–	518% (active)	–
COc1cccc(N=Nc2ccc(O)c3ncccc23)c1	–	44% (active)	–	inactive	166% (active)	–	170% (active)	–
COc1ccc(-c2nnc(Nc3nc4c(OC)cccc4s3)o2)cc1	–	164% (active)	–	inactive	468% (active)	–	392% (active)	–
O=C(NC(=S)NC1CCCCC1)c1ccc(F)cc1	inactive	–	inactive	inactive	–	inactive	–	–

Structure (SMILES)	outcome [1]	potentiation [2]	outcome [3]	outcome [4]	activation [1]	outcome [2]	potentiation [3]	current potentiation [4]
CSc1ccc(/C=N/n2c(Cc3ccc(Br)cc3)n[nH]c2=S)cc1	inactive	174% (active)	–	inactive	–	–	168% (active)	–
Cc1ccc(N(C(=O)c2ccco2)C(C(=O)NC2CCCC2)c2cccnc2)cc1C (stereo not drawn)	inactive	–	inactive	inactive	–	inactive	–	–
O=C(CNC(=O)C(c1ccccc1)c1ccccc1)N/N=C/c1ccc(O)cc1O	inactive	–	inactive	inactive	–	inactive	–	–
Cc1nnc(SCC(=O)N(Cc2ccccc2)C(C)C)n1-c1ccccc1	inactive	–	inactive	inactive	–	inactive	–	–
Cc1ccc(-n2[nH]c(C)c(/C=N/N3C(=O)c4cccc5cccc(c45)C3=O)c2=O)cc1	–	86% (active)	–	inactive	153% (active)	–	225% (active)	–
CC1CCC(n2c(=S)[nH]c3ccccc3c2=O)CC1 (stereo not drawn)	–	70% (active)	–	inactive	234% (active)	–	243% (active)	–
Cc1ccc(C(=O)Sc2cccccc2=O)cc1	–	37.5% (active)	–	inactive	230% (active)	–	228% (active)	–
Oc1c(Br)cc(Cl)cc1C=Nc1ccccc1Br	–	161% (active)	–	inactive	296% (active)	–	310% (active)	–
COCCn1c(=S)[nH]c2sc3c(c2c1=O)CCC(C)C3 (stereo not drawn)	–	191% (active)	–	inactive	541% (active)	–	514% (active)	–
CN(C)c1ccc(NC(=O)COC(=O)c2cc(Cl)ccc2[N+](=O)[O-])cc1	inactive	–	inactive	inactive	–	inactive	–	–
O=C(NC(=S)Nc1ccccn1)c1cc(-c2ccccc2)nc2ccccc12	inactive	18% (active)	inactive	inactive	–	–	–	–
CC1=NN(C(=O)c2csc(C(C)C)c2)C(O)(C(F)(F)F)C1 (stereo not drawn)	–	61.5% (active)	–	inactive	164% (active)	–	178% (active)	–
CCCS(=O)(=O)c1c(S(=O)(=O)CCC)c2ccc(C(N)=O)cn2c1C(=O)c1ccccc1	inactive	–	inactive	inactive	–	inactive	–	–
COc1ccccc1/C=C1\N=C(C(C)(C)C)OC1=O	inactive	–	inactive	inactive	–	inactive	–	–
Cc1ccc(C)c(NC(=S)NNC(=O)c2csc3c2CCC(C)C3)c1 (stereo not drawn)	–	116% (active)	–	inactive	242% (active)	–	322% (active)	–
Cc1sc2nc(C(C)C)nc(SCC(=O)NCc3ccco3)c2c1C	–	85.5% (active)	–	inactive	276% (active)	–	280% (active)	–
COC(=O)c1cccc(NC(=O)CSc2nncn2-c2ccccn2)c1	inactive	–	inactive	inactive	–	inactive	–	–
C/C(=N\NC(=O)c1cc2ccccc2cc1O)c1ccccn1	–	38.5% (active)	–	–	157% (active)	–	169% (active)	21.5% (active)
Cc1ccccc1NC(=S)NC(=O)c1cc(-c2ccccc2)nc2ccccc12	–	53% (active)	–	inactive	151% (active)	–	158% (active)	–
